ChEMBL document CHEMBL1122327, “Replacement of aromatic or heteroaromatic groups in nonsteroidal antiinflammatory agents with the ferrocene group” (1983)
Active and inactive are the calls of the source. The rule behind the calls is not given here.

What was measured:
[1] = tested on: Rattus norvegicus; assay: Evaluated for the percentage inhibition by adjuvant arthritis test at a dose of 50 mg/kg administarted perorally; Inactive; type: functional, organism-based; parameters: dose 50 mg/kg
[2] = species: Homo sapiens; assay: Evaluated for the inhibition of serotonin release from platelets at dose of 20 uM; type: functional
In short: (§1)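 Human platelet-rich plasma at 300 000 platelets/μL, loaded with [3H]5-HT (0.5 μM final, 50 μCi/μmol) for 30 min at room temperature. Compound added in PEG 300 and incubated 10 min at 37 °C, then stirred with collagen (1.6 μL/mL final) for 5 min. Reaction stopped with EDTA and samples centrifuged. Supernatant radioactivity counted by scintillation; % inhibition calculated against vehicle-treated plasma.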

[3] = species: Homo sapiens; assay: Evaluated for the inhibition of serotonin release from platelets at dose of 100 uM; type: functional; in short: as §1
[4] = species: Homo sapiens; assay: Evaluated for the inhibition of platelet aggregation at dose of 20 uM; type: functional
In short: (§2)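 Human platelet-rich plasma from citrated blood of volunteers who had taken no drugs for at least 10 days, adjusted to 300 000 platelets/μL with platelet-poor plasma. Compound added in PEG 300, then 8 min at 37 °C and 2 min equilibration with stirring at 1200 rpm. Collagen added to trigger aggregation. Maximum rise in light transmission measured within 1–2.5 h of the blood draw; % inhibition calculated against control.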

[5] = species: Homo sapiens; assay: Evaluated for the inhibition of platelet aggregation at dose of 100 uM; type: functional; in short: as §2
[6] = tested on: Rattus norvegicus; assay: Evaluated for the percentage inhibition by adjuvant arthritis test at a dose of 100 mg/kg administarted perorally; Inactive; type: functional, organism-based; parameters: dose 100 mg/kg
[7] = species: Homo sapiens; assay: Percent inhibition of collagen-induced platelet aggregation at a concentration of 100 uM; type: functional
In short: (§3)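 Human platelet-rich plasma from drug-free volunteers (citrated blood, 450 g spin), adjusted to 300 000 platelets/μL with platelet-poor plasma. Compound in PEG 300 preincubated 8 min at 37 °C, then 2 min equilibration with stirring at 1200 rpm. Aggregation triggered with collagen; maximum rise in light transmission read by aggregometer. Percent inhibition calculated against control. Runs done 1–2.5 h after blood draw.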

[8] = species: Homo sapiens; assay: percent inhibition of serotonin release from platelets at a concentration of 20 uM; type: functional
In short: (§4)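 Human platelet-rich plasma at 300 000/μL, loaded with [3H]5-HT (0.5 μM final) for 30 min at room temperature. Compound in PEG 300 incubated 10 min at 37 °C, then stirred with collagen (1.6 μL/mL final) for 5 min and stopped with EDTA. After centrifugation, supernatant radioactivity was counted by scintillation. Percent inhibition calculated against vehicle-treated plasma.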

[9] = tested on: Rattus norvegicus; assay: Evaluated for the percentage inhibition by adjuvant arthritis test at a dose of 50 mg/kg administarted perorally; type: functional; settings: route oral
[10] = species: Homo sapiens; assay: Percent inhibition of collagen-induced platelet aggregation at a concentration of 20 uM; type: functional; in short: as §3
[11] = species: Homo sapiens; assay: percent inhibition of serotonin release from platelets at a concentration of 100 uM; type: functional; in short: as §4
[12] = tested on: Rattus norvegicus; assay: Evaluated for the percentage inhibition by adjuvant arthritis test at a dose of 25 mg/kg administarted perorally; Inactive; type: functional, organism-based; parameters: dose 25 mg/kg

Molecule | inhibition [1] | inhibition [2] | inhibition [3] | inhibition [4] | inhibition [5] | inhibition [6] | inhibition at 100 µM [7] | inhibition at 20 µM [8] | inhibition in vivo at 50 mg/kg [9] | inhibition at 20 µM [10] | inhibition at 100 µM [11] | inhibition [12]
2-[2-(3-Cyclopenta-2,4-dienylmethyl-Ferrocenoyl)-2-oxo-ethyl]-benzoic acid | inactive | 3% | 0% | 7% | 28% |  |  |  |  |  |  | 
[3-(Cyclopenta-2,4-ferrocenoyl)-4-(4-methyl-benzoyl)-cyclopenta-1,3-dienyl]-acetic acid |  | 0% | 23% | 2% | 6% | inactive |  |  |  |  |  | 
Cc1ccc(C(=O)c2ccc(CC(=O)O)n2C)cc1 [TOLMETIN] |  |  |  |  |  |  | 85% | 90% | 34% | 74% | 88% | 
2-{5-[3-(4-Methyl-benzoyl)-Ferrocenoyl]-cyclopenta-1,3-dienyl}-acetamide |  | 0% | 34% | 4% | 15% | inactive |  |  |  |  |  | 
O=C(O)CCC(=O)c1ccc(-c2ccccc2)cc1 [FENBUFEN] |  |  |  |  |  |  |  |  | 71% |  |  | 
calcium salt of 4-Ferrocenoyl-1-methyl-1H-pyrrole-2-acetate |  | 10% | 12% | 2% | 3% | inactive |  |  |  |  |  | 
(3-Ferrocenoyl-cyclopenta-2,4-dienyl)-acetic acid |  | 0% | 16% | 5% | 6% | inactive |  |  |  |  |  | 
4-Ferrocenoyl-1-methyl-1H-pyrrole-2-acetate | inactive | 32% | 60% | 20% | 27% |  |  |  |  |  |  | 
CC(C(=O)O)c1ccc(-c2ccccc2)c(F)c1 (stereo unspecified) [FLURBIPROFEN] |  |  |  |  |  |  | 89% | 86% | 55% | 88% | 90% | 
Methyl 5-Ferrocenoyl-1-methyl-1H-pyrrole-2-acetate |  | 3% | 0% | 0% | 6% | inactive |  |  |  |  |  | 
4-(3-Ferrocenoyl-cyclopenta-2,4-dienyl)-4-oxo-butyric acid |  | 29% | 64% | 0% | 8% |  |  |  |  |  |  | inactive
